# Sampled rows, rich in hits. Any-hit rate of the full collection: about 4.6%.
# OX1R antag-1: blocks the human orexin 1 receptor; 330,000 compounds, 0.43% hits; inhibition, % at 5 µM; O43613; CHO/OX1R cells, Fluo-8 calcium fluorescence, orexin A; AID 434989;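 active = inhibition above its plate's threshold, mean inhibition of all tested compounds on the plate plus 3 SD, cut at about 37% in these data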;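 also: 0% = orexin A challenge wells and 100% = SB-334867-A antagonist wells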
# CHO parental Ca: counter-screen: ATP calcium response change in parental CHO cells; 330,000 compounds, 0.63% hits; parental CHO-K1, ATP-induced calcium, Fluo-8 fluorescence; AID 463079; inhibition, % at 5.6 µM;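 active = inhibition above that plate's mean sample inhibition plus 3 SD, cut at about 26% in these data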;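 also: 0% = ATP-challenged DMSO wells and 100% = DMSO wells without ATP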
#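 test system = CHO parental line | reagent = ATP stimulus | measured by = intracellular calcium via Fluo-8 no-wash fluorescent dye | control set = ATP and no-ATP DMSO wells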
# TAAR1 antagonist: antagonists of human TAAR1; Q96RJ0; 360,000 compounds, 1.5% hits; inhibition, % at 3 µM; AID 624466; CHO RD-HGA16 TAAR1, Fluo-8 calcium fluorescence, antagonist;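 active = inhibition above a per-plate cutoff, the mean inhibition of test compounds on that plate plus 3 SD, cut at about 49% in these data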;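 also: 0% = DMSO plus EC80 beta-PEA response and 100% = DMSO alone without agonist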
# Target sequence (Q96RJ0 whole entry, looked up): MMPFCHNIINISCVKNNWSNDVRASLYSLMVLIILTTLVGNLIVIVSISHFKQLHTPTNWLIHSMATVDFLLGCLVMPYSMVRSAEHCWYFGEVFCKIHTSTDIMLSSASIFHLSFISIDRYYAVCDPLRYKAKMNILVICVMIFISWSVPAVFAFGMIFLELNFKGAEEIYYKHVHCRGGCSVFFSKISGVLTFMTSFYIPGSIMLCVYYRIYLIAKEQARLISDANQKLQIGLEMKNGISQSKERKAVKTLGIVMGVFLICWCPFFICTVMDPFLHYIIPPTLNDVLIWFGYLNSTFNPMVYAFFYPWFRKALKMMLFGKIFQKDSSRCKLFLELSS
#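 Test system: RD-HGA16 CHO cells with stable hTAAR1 and Gα16 / Probe or stimulus: EC80 β-phenethylamine stimulus / Times: seeding 17-24 h prior, 75-min 37 °C, 30-min RT dye loading / Detection: Fluo-8 calcium-sensitive fluorescence / Read-out basis: % inhibition scaled between DMSO and EC80 PEA controls / Repeats: singlicate, one well per test compound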
# TAAR1 agonist: agonists of human TAAR1; CHO RD-HGA16 TAAR1, Fluo-8 calcium fluorescence; vehicle wells 0%, saturating PEA agonist 100%; activation, % at 3 µM; Q96RJ0; 360,000 compounds, 0.99% hits;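 active = activation above the mean activation of all test compounds in the run plus 3 SD, cut at about 38% in these data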
#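 System: CHO RD-HGA16 cells carrying human TAAR1 plus Gα16; Incubation: 17-24 h seeding, 75 min 37 °C dye, 30 min RT; Measured by: Fluo-8 fluorescence, 5 s baseline then 140 s kinetic read; Control set: DMSO and PEA EC100; Replication: single well for each compound.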
# OX1R antag-2: antagonists of human orexin 1 receptor (OX1R); AID 485270; OX1R-expressing cells, FRET antagonist read-out; 330,000 compounds, 1.8% hits; inhibition, % at 6.6 µM; in the data active = inhibition mostly above about 38%, no sharp cut-off; inactive = mostly below about 40%;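 also: 0% = agonist challenge alone and 100% = reference antagonist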
# GPR7 antagonist: blocks human GPR7 receptor signaling | GPR7-expressing cells, fluorescence antagonist assay | inhibition, % at 4.4 µM | 290,000 compounds, 1.1% hits | AID 1861; in the data active = inhibition above about 16%, passing the limit was not always enough;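 also: cells stimulated with the agonist NPW; 0% = agonist with vehicle and 100% = vehicle without agonist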
# Target sequence (P48145 whole entry, looked up): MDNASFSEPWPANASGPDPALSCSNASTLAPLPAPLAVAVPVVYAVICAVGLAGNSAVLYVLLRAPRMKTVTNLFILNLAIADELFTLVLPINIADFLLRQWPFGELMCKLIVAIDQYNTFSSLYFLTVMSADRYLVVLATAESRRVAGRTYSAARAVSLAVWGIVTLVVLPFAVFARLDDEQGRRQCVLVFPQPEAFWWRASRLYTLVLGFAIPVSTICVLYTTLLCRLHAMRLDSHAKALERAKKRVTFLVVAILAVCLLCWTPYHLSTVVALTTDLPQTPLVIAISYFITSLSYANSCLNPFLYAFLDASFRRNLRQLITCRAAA
# TAAR1 nonsel count: nonselective antagonism, TAAR1 counter-screen. counterscreen cell line, calcium fluorescence, antagonist mode. inhibition, % at 3 µM. shares compounds with TAAR1 antagonist. 2,400 compounds, 77% hits; in the data active = inhibition above about 22%;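 also: CHO-Ga16 host cells stimulated with ATP at an EC80 level; 0% = agonist EC80 plus vehicle and 100% = vehicle without agonist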
# TAAR1 ant conf: confirmation of human TAAR1 antagonists; TAAR1-expressing cells, fluorescence antagonist read-out; AID 651785; inhibition, % at 3 µM; shares compounds with TAAR1 antagonist; 2,400 compounds, 40% hits; in the data active = inhibition above about 49%;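 also: CHO-Ga16 host cells challenged with agonist PEA near its EC80; 0% = agonist at EC80 plus vehicle and 100% = vehicle with no agonist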
# Ga16 nonsel ag: counter-screen for TAAR1 antagonists: nonselective Ga16 agonists | shares compounds with TAAR1 antagonist | activation, % at 3 µM | AID 651953 | Ga16-expressing cells, calcium fluorescence, agonist counterscreen | 2,400 compounds, 18% hits; in the data active = activation above about 12%;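 also: 0% = vehicle wells and 100% = saturating stimulus response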
# TAAR1 ag count: TAAR1 agonism, antagonist counter-screen; shares compounds with TAAR1 antagonist; hTAAR1 cell line, fluorescence activation, agonist mode; activation, % at 3 µM; 2,400 compounds, 2% hits; in the data active = activation above about 37%;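 also: CHO cells stably expressing TAAR1 with calcium dye readout; 0% = DMSO vehicle and 100% = full agonist response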
# * hit, by the source's call; . = no result shown.
SMILES,OX1R antag-1,CHO parental Ca,TAAR1 antagonist,TAAR1 agonist,OX1R antag-2,GPR7 antagonist,TAAR1 nonsel count,TAAR1 ant conf,Ga16 nonsel ag,TAAR1 ag count
O=C(NC(Cc1ccccc1)C(=O)N1CCc2ccccc2C1)c1ccccc1 (centres undefined),-22,-31,55*,8,25,-2,26*,46,7,5
O=C(Nc1cccc(-c2csc(Nc3ccccc3)n2)c1)c1ccccc1,-31,-12,65*,10,55,.,28*,33,2,0
CC(=O)c1ccc(OCC(=O)NC2CCCN(Cc3ccccc3F)C2)cc1 (centres undefined),.,.,-7,1,.,6,.,.,.,.
Oc1ccccc1C1=NC(c2ccccc2)NC(c2ccccc2)C1 (centres undefined),.,.,8,4,.,.,.,.,.,.
CCC(=O)N1CCN(c2ccccc2NC(=O)c2ccc(-c3cccc([N+](=O)[O-])c3)o2)CC1,-23,-23,55*,12,12,-15,26*,50*,6,2
COc1ccccc1NC(=O)c1ccc(NC(=O)COC(=O)C2(C)CC2(Cl)Cl)cc1 (centres undefined),-15,-8,63*,13,26,-11,29*,61*,11,8
CCC(C)Nc1ncnc2c1cnn2Cc1ccc(Cl)cc1 (centres undefined),-11,0,55*,4,10,-12,17,35,13*,18
Cc1coc(NC(=O)CSc2nc(-c3ccc(Cl)cc3)cc(C(F)(F)F)c2C#N)n1,-20,-12,.,.,8,-9,8,.,1,.
COc1ccc(OC)c(NC(=O)C2(C)CCN2Cc2cccc(OC)c2F)c1 (centres undefined),.,.,51*,-1,.,.,15,30,1,-1
CCn1c2ccccc2c2cc(NC(=O)c3cc(OC)c(OC)c(OC)c3)ccc21,3,-12,14,-3,17,10,.,.,.,.
COc1ccc(/C=C(\C#N)C(=O)c2c(C)[nH]c3ccccc23)cc1OC,-18,-12,59*,5,26,-4,17,32,2,3
COc1ccc(S(N)(=O)=O)cc1N(C)S(=O)(=O)c1ccccc1,-6,-6,11,7,51,-11,.,.,.,.
CC1(C(=O)Nc2cccc3ncccc23)CCN1C(=O)Cc1ccc(-c2ccccc2)cc1 (centres undefined),.,.,67*,10,.,.,29*,46,9,7
CC(=O)C1=C(C)N(Cc2ccc(F)cc2)C(=S)NC1c1cccc(F)c1 (centres undefined),.,.,34,-1,.,.,.,.,.,.
CCCCCc1c(-c2ccccc2F)ncn1CCc1ccccc1OC,.,.,60*,18,.,.,39*,59*,21*,48*
CCN(CC)C(=O)CSc1nnc(COc2ccc(OC)cc2)n1N,-14,12,-11,0,15,-6,.,.,.,.
Cc1ccc(NC(=O)c2ccc(N3CCOCC3)c([N+](=O)[O-])c2)cc1S(=O)(=O)N1CCOCC1,13,22,68*,32,32,-5,42*,60*,16*,13
O=C(NCc1ccccc1)[C@@H]1CCCN1C(=O)[C@H]1CCCN1C(=O)c1ccc(Cl)c(Cl)c1,.,.,6,1,.,.,.,.,.,.
CC(C)(C)OC(=O)NCc1ccc(CNC(=O)c2[nH]cnc2C(=O)NCC(=O)OCc2ccccc2)cc1,8,8,92*,24,25,6,49*,66*,12*,12
O=C(C(=O)N1CCC(CNS(=O)(=O)c2cc(C(F)(F)F)cc(C(F)(F)F)c2)CC1)c1cc2ccccc2o1,.,.,-31,1,.,.,.,.,.,.
CCN(CC)C(c1ccc(F)cc1)c1nnnn1C1CCCCC1 (centres undefined),-20,-24,-3,7,19,6,.,.,.,.
Cc1cc2nc(C3CCN(C(=S)NCCCOC(C)C)CC3)[nH]c2cc1C,-25,-25,11,7,19,-3,.,.,.,.
CCC(C)c1ccc(NC(=O)COc2c(F)c(F)c(C(F)(F)F)c(F)c2F)cc1 (centres undefined),-32,-1,51*,1,11,-13,14,17,1,2
COc1ccc(NS(=O)(=O)c2cc(NC(=O)c3cc(=O)c4ccccc4o3)ccc2OC)cc1,9,-3,64*,17,26,-11,27*,53*,8,5
CCOc1ccc(N2C(=O)C(Cl)=C(Nc3ccccc3O)C2=O)cc1,2,-26,57*,15,9,-7,28*,39,12*,7
SMILES,OX1R antag-1,CHO parental Ca,TAAR1 antagonist,TAAR1 agonist,OX1R antag-2,GPR7 antagonist,TAAR1 nonsel count,TAAR1 ant conf,Ga16 nonsel ag,TAAR1 ag count
CCCCc1c(-c2ccccc2OC)ncn1Cc1cccc(OC)c1,.,.,10,4,.,.,.,.,.,.
COc1cc(/C=N/NC(=O)c2cccnc2)ccc1OC(=O)c1ccc2c(c1)OCO2,-11,-18,54*,20,26,-8,26*,29,9,17
C#CCOCCOCCOCCNc1nc(N2CCN(C(=O)[C@H](CCCN=C(N)N)n3cc(C(N)[C@@H](C)CC)nn3)CC2)nc(N2CCN(C(=O)[C@H](CCCCN)n3cc([C@@H](N)[C@H](C)CC)nn3)CC2)n1 (some centres undefined),0,2,109*,12,0,.,6,10,9,1
COc1ccccc1N1CCN(c2nc3ccccc3nc2C(C#N)C(=O)OC(C)C)CC1 (centres undefined),-41,-19,73*,2,48,-9,10,48,2,4
Cc1cc(Nc2cc(F)c(F)c(F)c2)cc(=O)n1-c1cc(F)c(F)c(F)c1,.,.,-13,1,.,.,.,.,.,.
FC(F)(F)c1ccccc1Cc1c(-c2ccc(Cl)cc2)nc2ccc(Cl)cn12,.,.,8,2,.,.,.,.,.,.
CC(C)(C)S(=O)(=O)N1C[C@@H]2CC(=O)C=C2[C@H]1CCO,.,.,-23,2,.,.,.,.,.,.
Cc1[nH]c2ccccc2c1C(=O)COC(=O)C1CC(O)CN1S(=O)(=O)c1ccc(Cl)cc1 (centres undefined),-4,-22,44,12,16,.,.,.,.,.
COc1cc(-c2cc(C(=O)Nc3ccc(C)c(S(=O)(=O)N4CCOCC4)c3)c3ccccc3n2)cc(OC)c1OC,-12,-5,74*,14,9,.,40*,55*,10,7
Cc1ccc(-n2c(C)cc(/C=N/Nc3ccc([N+](=O)[O-])cn3)c2C)cc1,-18,-11,.,.,23,1,4,.,0,.

# Source: PubChem BioAssay
